# OX1R antag-1 – antagonists of human orexin 1 receptor (OX1R). hit rate 1.8% among 330,000. AID 485270. OX1R-expressing cells, FRET antagonist read-out. O43613. inhibition, % at 6.6 µM; in the data active = inhibition mostly above about 38%, no sharp cut-off; inactive = mostly below about 40%;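 also: 0% = agonist challenge alone and 100% = reference antagonist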
# Target sequence (O43613 whole entry, looked up): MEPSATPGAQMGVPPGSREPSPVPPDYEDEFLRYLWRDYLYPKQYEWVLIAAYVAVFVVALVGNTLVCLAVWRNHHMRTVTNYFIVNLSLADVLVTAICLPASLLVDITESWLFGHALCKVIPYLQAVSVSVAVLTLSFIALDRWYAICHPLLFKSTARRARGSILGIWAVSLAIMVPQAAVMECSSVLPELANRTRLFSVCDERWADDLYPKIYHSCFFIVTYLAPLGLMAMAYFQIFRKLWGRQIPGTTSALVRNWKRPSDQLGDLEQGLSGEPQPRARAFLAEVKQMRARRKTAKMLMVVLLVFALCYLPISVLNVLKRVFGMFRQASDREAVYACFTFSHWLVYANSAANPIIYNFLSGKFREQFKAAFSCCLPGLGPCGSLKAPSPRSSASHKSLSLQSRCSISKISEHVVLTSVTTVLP
# TAAR1 antag – human TAAR1 antagonism; inhibition, % at 3 µM; hit rate 1.5% among 360,000; CHO RD-HGA16 TAAR1, Fluo-8 calcium fluorescence, antagonist; Q96RJ0;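 active = inhibition above a per-plate cutoff, the mean inhibition of test compounds on that plate plus 3 SD, cut at about 49% in these data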;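 also: 0% = DMSO plus EC80 beta-PEA response and 100% = DMSO alone without agonist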
#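 Test system: hTAAR1-expressing CHO RD-HGA16 cells, Gα16-coupled; Probe or stimulus: EC80 β-phenethylamine stimulus; Compound dosing: single nominal final test compound concentration of 3 µM; Timing: 140 s kinetic read after compound, 140 s after agonist; Signal: Fluo-8 calcium-sensitive fluorescence; Measure: % inhibition of agonist calcium response; Controls: DMSO and EC80 PEA controls.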
# TAAR1 ag – human TAAR1 agonism; hit rate 0.99% among 360,000; activation, % at 3 µM; CHO RD-HGA16 TAAR1, Fluo-8 calcium fluorescence; vehicle wells 0%, saturating PEA agonist 100%; Q96RJ0;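 active = activation above the mean activation of all test compounds in the run plus 3 SD, cut at about 38% in these data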
#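 Repeats: no replicates (n 1) | Material: CHO-derived RD-HGA16 cells with stable Gα16 and human TAAR1 | Technique: Kinetic Fluo-8 calcium fluorescence | Schedule: 17-24 h seeding, 75 min 37 °C dye, 30 min RT | Evaluation: % activation from peak over basal fluorescence ratio, DMSO-to-PEA scaled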
# CHO parental Ca – signal in parental CHO cells, OX1R antagonist counter-screen. hit rate 0.63% among 330,000. AID 463079. parental CHO-K1, ATP-induced calcium, Fluo-8 fluorescence. inhibition, % at 5.6 µM;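 active = inhibition above that plate's mean sample inhibition plus 3 SD, cut at about 26% in these data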;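 also: 0% = ATP-challenged DMSO wells and 100% = DMSO wells without ATP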
#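 Assay system: parental CHO cells; Read-out basis: percent inhibition of ATP-evoked calcium rise, normalized to controls; Benchmarks: ATP and no-ATP DMSO wells; Compound dosing: single nominal dose of 5.6 µM per compound; Signal: Fluo-8 calcium dye fluorescence; Also added: ATP as calcium-mobilizing challenge; Repeats: singlicate.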
# GPR7 antag – blocks human GPR7 receptor signaling; P48145; GPR7-expressing cells, fluorescence antagonist assay; inhibition, % at 4.4 µM; hit rate 1.1% among 290,000; in the data active = inhibition above about 16%, passing the limit was not always enough;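 also: cells stimulated with the agonist NPW; 0% = agonist with vehicle and 100% = vehicle without agonist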
# Target sequence (P48145 whole entry, looked up): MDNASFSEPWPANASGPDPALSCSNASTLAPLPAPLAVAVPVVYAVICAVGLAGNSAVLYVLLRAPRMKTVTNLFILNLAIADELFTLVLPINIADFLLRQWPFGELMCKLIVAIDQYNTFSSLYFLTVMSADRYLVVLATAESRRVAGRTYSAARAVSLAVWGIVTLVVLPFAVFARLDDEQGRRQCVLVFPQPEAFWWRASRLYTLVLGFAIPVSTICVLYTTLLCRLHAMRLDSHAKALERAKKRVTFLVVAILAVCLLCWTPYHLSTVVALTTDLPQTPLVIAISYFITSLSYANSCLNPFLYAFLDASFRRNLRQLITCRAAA
# OX1R antag-2 – antagonists of human orexin 1 receptor. inhibition, % at 5 µM. O43613. CHO/OX1R cells, Fluo-8 calcium fluorescence, orexin A. hit rate 0.43% among 330,000;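 active = inhibition above its plate's threshold, mean inhibition of all tested compounds on the plate plus 3 SD, cut at about 37% in these data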;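 also: 0% = orexin A challenge wells and 100% = SB-334867-A antagonist wells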
# Starred values were filed as active, the others as inactive; · = no result given. In the library only some 4.6% were active in any assay of this set; here they are far more common.
SMILES,OX1R antag-1,TAAR1 antag,TAAR1 ag,CHO parental Ca,GPR7 antag,OX1R antag-2
CCOC(=O)c1ccc(NC(=O)CCc2nc(-c3ccc(Cl)cc3)no2)cc1,18.1,25.7,16.0,46.5*,1.4,45.1*
CSc1ccc(CCNC(=O)c2ccc(CS(=O)Cc3ccccc3Cl)o2)cc1 (stereo unspecified),15.3,47.1,14.1,-23.3,-1.5,-7.4
COc1ccc(C(=O)Nc2ccccc2C(=O)NC(Cc2c[nH]c3ccccc23)C(=O)O)cc1 (stereo unspecified),67.8*,-7.9,5.1,-1.9,-12.3,21.2
O=C(CNC(=O)c1ccc2c(c1)OCO2)N/N=C(Br)/C=C/c1ccccc1,29.5,7.9,41.1*,-9.8,18.1,-1.9
C=CCOc1c(CCC)cc(CCC)cc1C(N)=O,-1.6,-34.8,4.0,93.8*,-22.9,2.8
COc1ccc(CCCNC(=O)C2Cc3c(-c4ccccc4)ccnc3O2)cc1 (stereo unspecified),·,-1.5,-1.9,·,·,·
COc1ccc(N2CCN(CCNS(=O)(=O)c3cccc4nsnc34)CC2)cc1,·,9.2,5.1,·,-5.4,·
COc1ccc(C2CC3(CC(C)(C)NC(SC)=N3)Oc3cc(O)cc(C)c32)cc1 (stereo unspecified),-30.4,5.3,50.9*,-9.2,7.9,-4.2
c1ccc(CC(Nc2cccnc2)c2ccccc2)cc1 (stereo unspecified),·,-8.0,1.3,·,·,·
OCCN1CCN(CC(O)COc2ccc(Cl)cc2)CC1 (stereo unspecified),14.2,-3.3,3.9,-1.4,-7.0,-7.3
O=C(NC(CC1=CCCCC1)c1ccc2ccccc2c1)C(F)(F)F (stereo unspecified),·,21.3,1.7,·,·,·
O=C(c1cc(COc2cccc(C(F)(F)F)c2)on1)N1CCC(c2ccncc2)CC1,21.9,-8.0,0.9,60.0*,12.4,31.4
Cc1cc(N/N=C/c2ccc([N+](=O)[O-])o2)nc2ccccc12,42.4*,33.6,11.9,-6.4,6.3,24.8
COc1cccc(C(NC(C)=O)c2nc(-c3cccc(O)c3)cs2)c1 (stereo unspecified),·,3.1,1.8,·,·,·
COC(=O)CN1C(=S)N(c2ccc(OC)cc2)C(=O)/C1=C/c1ccc(N2CCOCC2)cc1,5.3,13.0,25.8,9.5,-7.6,25.9
Cc1noc(C)c1S(=O)(=O)Nc1ccc(C(=O)N2CCN(c3cccc(Cl)c3)CC2)cc1,25.7,38.3,8.7,33.2*,-10.1,56.5*
O=c1c2c([N+](=O)[O-])cc([N+](=O)[O-])cc2sn1Cc1ccccc1,34.9,27.6,31.9,53.9*,4.5,71.0*
CCOC(=O)/C(=C/C=C1\Sc2ccccc2N1CC)C(C)=O,40.5,·,·,28.1*,10.7,29.9
Cc1cc(/C=C2\SC(=S)N(C)C2=O)c(C)n1-c1ccccc1O,34.0,43.7,5.8,36.4*,·,51.5*
C[C@H]1CN(S(=O)(=O)C(C)(C)C)[C@@H](CCO)/C1=C\c1ccccc1,·,-10.6,0.6,·,·,·
O=C(c1cc2ccccc2[nH]1)N(Cc1cccnc1)CC1CCCN(C2CCCCC2)C1 (stereo unspecified),9.1,-29.5,4.0,-36.5,5.3,-39.5
CCCNc1[nH]c(=O)n(C)c(=O)c1N=O,69.1*,6.0,6.7,-2.9,-2.9,-20.6
COc1ccc([N+](=O)[O-])cc1NC(C)C,21.7,-6.2,21.5,-4.9,-11.2,-5.4
Nc1nonc1-n1nnc(C(=O)N/N=C/c2cccnc2)c1CSc1ccccc1,28.4,29.1,12.6,-9.0,0.4,10.0
Cc1nc2c(ccc3nc(NC(=O)c4ccc5c(c4)OCCO5)sc32)s1,64.4*,-10.0,3.2,-18.6,-0.5,20.2
SMILES,OX1R antag-1,TAAR1 antag,TAAR1 ag,CHO parental Ca,GPR7 antag,OX1R antag-2
O=C(N/N=C/c1ccc2ncccc2c1)c1cccc([N+](=O)[O-])c1,71.9*,7.2,-1.7,-9.8,-9.4,0.4
CN1CCCCC(NC(=O)c2ccc(F)cc2)C1=O (stereo unspecified),·,-2.6,1.3,·,·,·
COc1ccccc1/C=N/NC(=O)c1cc2c(ccc3ccccc32)o1,65.4*,16.4,0.7,-18.2,-15.0,-0.5
Cc1ccc(C(=O)NCC2CCCN2S(=O)(=O)c2cccs2)cc1C (stereo unspecified),33.8*,-2.4,-0.3,-7.0,·,-17.8
O=C1N=c2ccccc2=C1c1sc(Nc2cccc(O)c2)nc1O,54.3*,41.7,4.3,-8.9,18.6,1.0
CC(C)(C)NC(=O)COC(=O)CNC(=O)c1cc(Cl)cc([N+](=O)[O-])c1,44.1,-0.5,0.5,-4.7,-8.9,-5.7
Cc1ccc(/C=C2\SC(N3CCCCC3)=NC2=O)cc1,16.4,-17.6,0.7,-13.7,-7.0,-11.1
CCOC(=O)c1ccc(/C=N/O)[n+](Cc2ccccc2)c1,59.9*,-16.2,5.7,-0.2,-19.8,-2.2
OC(c1ccccc1)(c1ccccc1)C1CCN(CCCOc2ccc(F)cc2)CC1,·,26.5,39.1*,·,·,·
C[C@@H]1CNC(=O)c2c(C(=O)Nc3ccc(CNC(=O)OC(C)(C)C)cc3)ncn21,·,50.5*,13.1,·,·,·
COc1ccc(NC(=O)c2oc3ccccc3c2C)c(OC)c1,52.9*,-10.9,10.4,-20.8,0.2,1.8
Cc1ccc(C)c(OCC(=O)Nc2ccccc2C(=O)NC2CC2)c1,·,-3.8,2.2,·,3.2,·
O=C(NCC[C@@H]1CC[C@@H](NS(=O)(=O)c2ccccc2)[C@@H](CO)O1)c1cc(Cl)cc(Cl)c1,·,13.3,2.3,·,·,·
N#Cc1nc(COc2ccccc2F)oc1NCc1ccc(F)cc1,12.8,26.0,-1.2,-3.3,6.0,-17.8
CC(C)(C)S(=O)(=O)N1C[C@@H]2CC(=O)C(CCO)=C2[C@H]1CCO,·,-15.4,4.6,·,·,·
CC(C)CN(C(=O)CSc1nc2ccccc2[nH]1)C1CCS(=O)(=O)C1 (stereo unspecified),3.1,1.1,5.3,-13.5,·,-13.2
CCOC(=O)c1cc(-c2ccc(OC)cc2)nc2c1c(C)nn2CCC#N,10.1,5.9,9.1,-31.1,19.1*,-16.9
CCN(C(=O)COC(=O)CCn1c(C)csc1=O)c1c(N)n(Cc2ccccc2)c(=O)[nH]c1=O,0.5,-21.8,2.5,-12.4,·,-10.4
COc1ccccc1N1CCN(S(=O)(=O)CCNC(=O)C23CC4CC(CC(C4)C2)C3)CC1,15.5,57.9*,16.3,-14.5,-9.5,-18.9
CCc1nc2c(OCc3ccc(C(F)(F)F)cc3)cccn2c1N(C)C(=O)c1ccncc1,·,-43.3,2.0,·,·,·
C=CCNc1ccc2c(c1)OC[C@H](Cc1ccccc1)NS2(=O)=O,·,-25.6,3.2,·,·,·
N#Cc1ccc(CN2CCN(C(=O)c3ccc(S(=O)(=O)NCc4ccco4)cc3)CC2)cc1,4.4,21.7,3.8,-25.2,·,-11.9
COC(=O)c1ccc(C(C(=O)NC2CCCCC2)N(Cc2ccccc2)C(=O)Cc2cccs2)cc1 (stereo unspecified),2.7,-6.9,-1.2,-21.6,1.1,-30.6
CCCCCCc1cc2cc(-c3nnc(-c4ccccc4OC)o3)c(=O)oc2cc1O,4.5,27.8,21.5,21.9,-5.7,20.4
CC(C)Oc1ccc(Nc2ncnc3ccccc23)cc1,11.9,-1.6,1.1,-1.2,-9.5,-18.4

# Screening results from PubChem BioAssay.
